Source: PubChem BioAssay AID743238 (Broad Institute, 2013)
Screen size: about 360,000 compounds; about 200 (0.056%) were called active. Many of the other results were omitted from the sample, so actives are more common in it than they were. A number with no mark means an inactive call.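 How the source made its calls: active means mean normalized replicate activation at least 10% and every replicate at or above 10%; inconclusive means only one of the two criteria met; inactive means mean below 10% and not all replicates reach 10%.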

Test: activators of inactive X chromosome reactivation, primary screen, imaging, XiGFP fibroblasts, GFP high-content imaging, set 2 (AID 743238);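 further: 0% = median of on-plate neutral control wells and 100% = ellipticine 6 µM median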
Conditions: XiGFP mouse fibroblasts, % GFP-positive cells imaging, 3 d; at 7.58 µM; active compounds read high; cells co-treated with 5-aza-dC sensitizer; scaled so ellipticine positive control = 100%
Outline: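 System: SV40-immortalized XiGFP fibroblast cells, line 68-5-11 / Incubation: 3-day compound exposure, then 15 min fixation at room temperature / Compound: single concentration per compound, delivered by pin transfer / Buffer or medium: DMEM plus 5-aza-dC sensitizer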

| Structure (SMILES) | activation |
| --- | --- |
| O=C(C[C@@H]1CC[C@H]2[C@@H](COC[C@@H](O)CN2CC2CC2)O1)NCc1ccc(Cl)cc1 | 0.122% |
| CCCC#Cc1cnc2c(c1)C(=O)N([C@H](C)CO)C[C@H](C)[C@@H](CN(C)C(=O)c1cccnc1)O2 | -0.912% |
| Cc1ccccc1S(=O)(=O)N1C[C@H](O)COC[C@H]2O[C@H](CC(=O)N3CCCCC3)CC[C@@H]21 | 0.037% |
| CCCC(=O)Nc1ccc2c(c1)OC[C@H](C)N(CCc1ccccc1)C[C@H](C)[C@@H](OC)CN(C)C2=O | -0.359% |
| O=C(c1cccc(F)c1)N1CC[C@@H]2[C@H](CO)Nc3ccc(C#Cc4ccccc4)cc3[C@@H]21 | 0.0425% |
| C[C@@H]1CCCCO[C@@H](CN(C)Cc2ccc(C(=O)Nc3ccccc3N)cc2)[C@H](C)CN([C@H](C)CO)C(=O)c2cc(N(C)C)ccc2O1 | 2.13% |
| CCOC(=O)c1sc2nc(C)nc(SCC(N)=O)c2c1C | -0.02% |
| CO[C@H]1CN(C)C(=O)c2ccc(NC(=O)C3CCC3)cc2OC[C@H](C)NC[C@@H]1C | 0.146% |
| COc1ccc(N2C(=O)C3CCCN3C2c2cc(OC)c(OC)cc2OC)cc1 (configuration not stated) | 0% |
| Nc1c(C(=O)c2cccs2)sc2nsc(SCCN3CCCCC3)c12 | 114% (active) |
| N#CC1(Nc2ccc3c4c(cccc24)CC3)CCCCC1 | 40% (active) |
| C[C@@H](O)C#Cc1ccc([C@@H]2[C@@H](CO)N3CCCCN(C(=O)c4ccc(F)cc4)C[C@@H]23)cc1 | 0.907% |
| CC[C@@H]1CC=CC[C@H](C)Oc2ccccc2C(=O)N(C)[C@H](Cc2ccccc2)C(=O)N1 (mixture of isomers) | 0.007% |
| COCCN(C[C@H]1[C@@H](c2ccccc2)[C@H](CO)N1C(=O)C1CCC1)C(C)=O | 0.023% |
| COc1cccc(S(=O)(=O)N[C@H]2C=C[C@H](CC(=O)NC3Cc4ccccc4C3)O[C@H]2CO)c1 | 0.645% |
| N#C[C@@H]1[C@H](c2ccccc2-c2cccc(F)c2)[C@@H](CO)N1C(=O)C1CCCC1 | 0.007% |
| CC(C)CC#Cc1cnc2c(c1)C(=O)N([C@H](C)CO)C[C@H](C)[C@H](CN(C)CC1CCOCC1)O2 | 0.516% |
| C[C@@H]1CN([C@@H](C)CO)C(=O)c2cc(NC(=O)Nc3cccc4ccccc34)ccc2O[C@@H](C)CCCCO[C@@H]1CN(C)S(=O)(=O)c1ccc(Cl)cc1 | 0.307% |
| COc1ccc2c3c(n(C)c2c1)[C@H](CO)NCC31CN(S(=O)(=O)c2cccc(C)c2)C1 | 0.887% |
| COc1ccc2c(c1)c(C(=O)N/N=C/c1cccs1)c(C)n2C | 0.148% |

| Structure (SMILES) | activation |
| --- | --- |
| COc1ccc(NC(=O)Nc2ccc3c(c2)[C@H]2C[C@H](CC(=O)NC4CCCC4)O[C@@H](CO)[C@H]2O3)cc1 | 4.51% |
| O=C(C[C@H]1C[C@H]2c3cc(NC(=O)Nc4ccc(C(F)(F)F)cc4)ccc3O[C@H]2[C@@H](CO)O1)NCc1cccnc1 | 0.387% |
| CCC(=O)NC[C@H]1[C@@H](c2ccc(C3=CCCC3)cc2)[C@@H](CO)N1C(=O)C1CC1 | -0.043% |
| CCCC(=O)N1CCC2(CC1)CN[C@H](CO)c1[nH]c3cc(OC)ccc3c12 | -0.018% |
| COc1cccc(CNC(=O)C[C@@H]2CC[C@H]3[C@@H](COc4ccc(NC(=O)c5cccs5)cc4C(=O)N3C)O2)c1 | -0.028% |
| Cc1ccc(S(=O)(=O)N(C)CC(=O)NCCc2c[nH]c3ccccc23)cc1 | 0.082% |
| C[C@H]1CN([C@@H](C)CO)C(=O)c2cc(-c3ccccc3)cnc2O[C@H]1CN(C)C(=O)C1CCOCC1 | -0.251% |
| N#CC1(Nc2ccc(-c3ccc(Cl)cc3)cc2)CCCC1 | -0.0155% |
| O=C(NC1CCCC1)N1CC(=O)N2[C@H](C1)[C@H](c1ccc(/C=C/c3ccccc3)cc1)[C@@H]2CO | 0.335% |
| C[C@H](O)C#Cc1cnc2c(c1)C(=O)N([C@@H](C)CO)C[C@H](C)[C@@H](CN(C)C(=O)c1ccccc1)O2 | -0.975% |
| COc1cccc(/C=C/C(=O)OCC(=O)N2CCCc3ccccc32)c1 | 0.22% |
| CCOC(=O)c1sc2nc(CSc3ccccc3)[nH]c(=O)c2c1C | 21.4% (active) |
| Cc1ccc(S(=O)(=O)Nc2ccc3c(c2)C(=O)N([C@@H](C)CO)C[C@H](C)[C@@H](CN(C)CC2CC2)O3)cc1 | -0.069% |
| O=C(C1CCCC1)N1CC(=O)N2[C@@H](CO)[C@@H](c3ccc(-c4cccnc4)cc3)[C@@H]2C1 | 0.207% |
| Cc1cccc(N2CCN(C(C)C(=O)N3CCc4ccccc43)CC2)c1C (configuration not stated) | 0.0055% |
| O=C(C[C@H]1C=C[C@@H](NC(=O)CC2CC2)[C@H](CO)O1)NCc1ccc(-c2ccccc2)cc1 | 0.158% |
| C[C@H]1CN([C@@H](C)CO)C(=O)c2c(c3ccccc3n2C)-c2ccccc2CO[C@H]1CN(C)S(=O)(=O)c1ccc(C#N)cc1 | -1.22% |
| CCS(=O)(=O)N1[C@H](CO)[C@@H](c2ccccc2)C12CN(C(=O)c1ccccc1F)C2 | 0.139% |
| C[C@H]1CCCCO[C@H](CN(C)C(=O)Nc2ccc(F)cc2)[C@@H](C)CN([C@@H](C)CO)C(=O)c2cc(NC(=O)CCC(F)(F)F)ccc2O1 | -0.105% |
| CC(C)NC(=O)N(C)C[C@@H]1Oc2ncc(C#CC3CC3)cc2C(=O)N([C@@H](C)CO)C[C@H]1C | -0.634% |
